Results taken from ChEMBL document CHEMBL4325893, “Synthesis and antibacterial profiles of targeted triclosan derivatives” (2019).

Experiments:
Escherichia coli [1] = assay: Antibacterial activity against Escherichia coli ATCC 11775 after 18 hrs; assay type: functional
In short: (§1)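 Broth microdilution in Nutrient Broth No. 2; stocks in ethanol diluted to 0.01–128 µg/ml (triclosan) or 0.25–256 µg/ml (glycosides). Overnight 37 °C NB2 cultures diluted 1 in 10^4 in saline and added to the dilutions. Incubation at 37 °C with agitation, OD read every 15 min; MIC is the lowest concentration preventing any OD rise after 18 h.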

Streptococcus pneumoniae [2] = assay: Antibacterial activity against Streptococcus pneumoniae ATCC 49619 after 18 hrs; assay type: functional; conditions: ATCC 49619, 18 h
In short: (§2)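 Broth microdilution in Nutrient Broth No. 2. Ethanol stocks were diluted in broth to 0.01–128 µg/ml for triclosan and 0.25–256 µg/ml for glycosides. Overnight 37°C NB2 cultures were diluted 1 in 10^4 in saline and added to the wells. Plates were incubated at 37°C with OD read every 15 min after agitation. MIC was the lowest concentration giving no OD increase at 18 h.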

Escherichia hermannii = assay: Antibacterial activity against Escherichia hermannii 33650 after 18 hrs; assay type: functional; conditions: Atlantibacter hermannii, 33650, 18 h; in short: as §1
Citrobacter freundii [3] = assay: Antibacterial activity against Citrobacter freundii OCC 851 after 18 hrs; assay type: functional; conditions: OCC 851, 18 h; in short: as §1
[4] = Antibacterial activity against Salmonella enterica subspecies enterica serotype Virchow NCTC 5742 after 18 hrs; assay type: functional, Salmonella enterica subsp. enterica serovar Virchow; conditions: NCTC 5742, 18 h; in short: as §1
Staphylococcus aureus [5] = assay: Antibacterial activity against Staphylococcus aureus ATCC 29213 after 18 hrs; assay type: functional; conditions: ATCC 29213, 18 h; in short: as §1
[6] = tested on: Staphylococcus saprophyticus; assay: Antibacterial activity against Staphylococcus saprophyticus ATCC 15305 after 18 hrs; assay type: functional; conditions: ATCC 15305, 18 h; in short: as §2
Bacillus cereus = assay: Antibacterial activity against Bacillus cereus ATCC 14579 after 18 hrs; assay type: functional; conditions: ATCC 14579, 18 h; in short: as §1
Streptococcus pyogenes = assay: Antibacterial activity against Streptococcus pyogenes ATCC 19615 after 18 hrs; assay type: functional; conditions: ATCC 19615, 18 h; in short: as §2
[7] = tested on: Staphylococcus haemolyticus; assay: Antibacterial activity against Staphylococcus haemolyticus OCC 2223 after 18 hrs; assay type: functional; conditions: OCC 2223, 18 h; in short: as §2
Escherichia coli [8] = assay: Antibacterial activity against Escherichia coli ATCC 10536 after 18 hrs; assay type: functional; conditions: ATCC 10536, 18 h; in short: as §1
[9] = Antibacterial activity against Salmonella enterica subspecies enterica serotype Nottingham NCTC 7832 after 18 hrs; assay type: functional, Salmonella enterica subsp. enterica serovar Nottingham; conditions: NCTC 7832, 18 h; in short: as §1
Klebsiella pneumoniae [10] = assay: Antibacterial activity against Klebsiella pneumoniae ATCC 10031 after 18 hrs; assay type: functional; conditions: ATCC 10031, 18 h; in short: as §1
Klebsiella aerogenes [11] = assay: Antibacterial activity against Klebsiella aerogenes NCTC 8167 after 18 hrs; assay type: functional; conditions: NCTC 8167, 18 h; in short: as §1
[12] = Antibacterial activity against Salmonella enterica subspecies enterica serotype Arizonae OCC 706 after 18 hrs; assay type: functional, Salmonella enterica subsp. enterica serovar Arizonae; conditions: OCC 706, 18 h; in short: as §1
Streptococcus agalactiae = assay: Antibacterial activity against Streptococcus agalactiae OCC 182 after 18 hrs; assay type: functional; conditions: OCC 182, 18 h; in short: as §2
Enterococcus faecalis [13] = assay: Antibacterial activity against Enterococcus faecalis ATCC 29212 after 18 hrs; assay type: functional; conditions: ATCC 29212, 18 h; in short: as §1
Cronobacter sakazakii = assay: Antibacterial activity against Cronobacter sakazakii 29544 after 18 hrs; assay type: functional; conditions: Cronobacter sakazakii, 29544, 18 h; in short: as §1
Salmonella typhimurium = assay: Antibacterial activity against Salmonella enterica subspecies enterica serotype typhimurium ATCC 14028 after 18 hrs; assay type: functional, Salmonella enterica subsp. enterica serovar Typhimurium; conditions: ATCC 14028, 18 h; in short: as §1
Enterococcus faecium = assay: Antibacterial activity against Enterococcus faecium ATCC 19434 after 18 hrs; assay type: functional; conditions: ATCC 19434, 18 h; in short: as §1
[14] = Antibacterial activity against Salmonella enterica subspecies enterica serotype Indiana OCC 597 after 18 hrs; assay type: functional, Salmonella enterica subsp. enterica serovar Indiana; conditions: OCC 597, 18 h; in short: as §1
[15] = tested on: Salmonella enterica subsp. enterica serovar Abony; assay: Antibacterial activity against Salmonella enterica subspecies enterica serotype Abony NCTC 6017 after 18 hrs; assay type: functional; conditions: NCTC 6017, 18 h; in short: as §1
Bacillus subtilis = assay: Antibacterial activity against Bacillus subtilis NCTC 10073 after 18 hrs; assay type: functional; conditions: NCTC 10073, 18 h; in short: as §1
Escherichia coli [16] = assay: Antibacterial activity against Escherichia coli NCTC 13216 after 18 hrs; assay type: functional; conditions: NCTC 13216, 18 h; in short: as §1
[17] = Antibacterial activity against Salmonella enterica subspecies enterica serotype Pullorum OCC 273 after 18 hrs; assay type: functional, Salmonella enterica subsp. enterica serovar Pullorum; conditions: OCC 273, 18 h; in short: as §1
Citrobacter freundii [18] = assay: Antibacterial activity against Citrobacter freundii 8090 after 18 hrs; assay type: functional; conditions: Citrobacter freundii, 8090, 18 h; in short: as §1
Pseudomonas aeruginosa = assay: Antibacterial activity against Pseudomonas aeruginosa ATCC 27853 after 18 hrs; assay type: functional; conditions: ATCC 27853, 18 h; in short: as §1
Staphylococcus aureus [19] = assay: Antibacterial activity against Staphylococcus aureus ATCC 9144 after 18 hrs; assay type: functional; conditions: ATCC 9144, 18 h; in short: as §1
[20] = Antibacterial activity against Enterobacter cloacae ATCC 13047 after 18 hrs; assay type: functional, Enterobacter cloacae subsp. cloacae; conditions: ATCC 13047, 18 h; in short: as §1
Salmonella enteritidis = assay: Antibacterial activity against Salmonella enterica subspecies enterica serotype Enteritidis 13076 after 18 hrs; assay type: functional, Salmonella enterica subsp. enterica serovar Enteritidis; conditions: Salmonella enterica, 13076, 18 h; in short: as §1
Proteus mirabilis = assay: Antibacterial activity against Proteus mirabilis ATCC 12453 after 18 hrs; assay type: functional; conditions: ATCC 12453, 18 h; in short: as §1
[21] = tested on: Staphylococcus epidermidis; assay: Antibacterial activity against Staphylococcus epidermidis ATCC 14990 after 18 hrs; assay type: functional; conditions: ATCC 14990, 18 h; in short: as §1
Escherichia coli [22] = assay: Antibacterial activity against Escherichia coli ATCC 8739 after 18 hrs; assay type: functional; conditions: ATCC 8739, 18 h; in short: as §1
[23] = Antibacterial activity against Salmonella enterica subspecies enterica serotype Poona NCTC 4840 after 18 hrs; assay type: functional, Salmonella enterica subsp. enterica serovar Poona; conditions: NCTC 4840, 18 h; in short: as §1
Escherichia coli [24] = assay: Antibacterial activity against Escherichia coli ATCC 25922 after 18 hrs; assay type: functional; conditions: ATCC 25922, 18 h; in short: as §1
Hafnia alvei = assay: Antibacterial activity against Hafnia alvei 13337 after 18 hrs; assay type: functional; conditions: Hafnia alvei, 13337, 18 h; in short: as §1
Staphylococcus aureus [25] = assay: Antibacterial activity against Staphylococcus aureus ATCC 6538 after 18 hrs; assay type: functional; conditions: ATCC 6538, 18 h; in short: as §1
Streptococcus pneumoniae [26] = assay: Antibacterial activity against Streptococcus pneumoniae 6305 after 18 hrs; assay type: functional; conditions: Streptococcus pneumoniae, 6305, 18 h; in short: as §2
Staphylococcus aureus [27] = assay: Antibacterial activity against Staphylococcus aureus OCC 106 after 18 hrs; assay type: functional; conditions: OCC 106, 18 h; in short: as §1
Serratia marcescens = assay: Antibacterial activity against Serratia marcescens OCC 217 after 18 hrs; assay type: functional; conditions: OCC 217, 18 h; in short: as §1
Aeromonas hydrophila = assay: Antibacterial activity against Aeromonas hydrophila OCC 778 after 18 hrs; assay type: functional; conditions: OCC 778, 18 h; in short: as §1
Streptococcus viridans = assay: Antibacterial activity against Streptococcus viridans OCC 234 after 18 hrs; assay type: functional; conditions: OCC 234, 18 h; in short: as §2
Escherichia coli [28] = assay: Antibacterial activity against Escherichia coli OCC 122 after 18 hrs; assay type: functional; conditions: OCC 122, 18 h; in short: as §1
Proteus vulgaris = assay: Antibacterial activity against Proteus vulgaris OCC 195 after 18 hrs; assay type: functional; conditions: OCC 195, 18 h; in short: as §1
Klebsiella aerogenes [29] = assay: Antibacterial activity against Enterobacter aerogenes ATCC 13048 after 18 hrs; assay type: functional; conditions: ATCC 13048, 18 h; in short: as §1
Staphylococcus aureus [30] = assay: Antibacterial activity against Staphylococcus aureus OCC 104 after 18 hrs; assay type: functional; conditions: OCC 104, 18 h; in short: as §1
Staphylococcus aureus [31] = assay: Antibacterial activity against Staphylococcus aureus ATCC 6538P after 18 hrs; assay type: functional; in short: as §1
[32] = Antibacterial activity against Salmonella enterica subspecies enterica serotype Dublin OCC 627 after 18 hrs; assay type: functional, Salmonella enterica subsp. enterica serovar Dublin; conditions: OCC 627, 18 h; in short: as §1
Staphylococcus aureus [33] = assay: Antibacterial activity against Staphylococcus aureus NCTC 13758 after 18 hrs; assay type: functional; conditions: NCTC 13758, 18 h; in short: as §1
[34] = tested on: Staphylococcus epidermidis; assay: Antibacterial activity against Staphylococcus epidermidis 155 after 18 hrs; assay type: functional; conditions: Staphylococcus epidermidis, 155, 18 h; in short: as §1
Staphylococcus aureus [35] = assay: Antibacterial activity against Staphylococcus aureus ATCC 25923 after 18 hrs; assay type: functional; conditions: ATCC 25923, 18 h; in short: as §1
Escherichia coli [36] = assay: Antibacterial activity against Escherichia coli ATCC 35218 after 18 hrs; assay type: functional; conditions: ATCC 35218, 18 h; in short: as §1
Klebsiella pneumoniae [37] = assay: Antibacterial activity against Klebsiella pneumoniae ATCC 13883 after 18 hrs; assay type: functional; conditions: ATCC 13883, 18 h; in short: as §1
Enterococcus faecalis [38] = assay: Antibacterial activity against Enterococcus faecalis ATCC 33186 after 18 hrs; assay type: functional; conditions: ATCC 33186, 18 h; in short: as §1
[39] = Antibacterial activity against Salmonella enterica subspecies enterica serotype Infantis OCC 2133 after 18 hrs; assay type: functional, Salmonella enterica subsp. enterica serovar Infantis; conditions: OCC 2133, 18 h; in short: as §1
Escherichia coli [40] = assay: Antibacterial activity against Escherichia coli 700728 after 18 hrs; assay type: functional; conditions: Escherichia coli, 700728, 18 h; in short: as §1
[41] = tested on: Staphylococcus epidermidis; assay: Antibacterial activity against Staphylococcus epidermidis ATCC 12228 after 18 hrs; assay type: functional; conditions: ATCC 12228, 18 h; in short: as §1

Measured: MIC

O[C@@H]1[C@@H](Oc2cc(Cl)ccc2Oc2ccc(Cl)cc2Cl)OC[C@@H](O)[C@H]1O
16 µg/mL: Streptococcus pyogenes | Proteus vulgaris
256 µg/mL: Enterococcus faecium
8 µg/mL: Citrobacter freundii [3] | [6] | Cronobacter sakazakii | Citrobacter freundii [18] | Klebsiella aerogenes [29]
4 µg/mL: Klebsiella aerogenes [11] | Proteus mirabilis
> 256 µg/mL: Pseudomonas aeruginosa | Serratia marcescens
32 µg/mL: Bacillus subtilis
1 µg/mL: Escherichia hermannii
0.5 to 4 µg/mL: Escherichia coli [1] | Escherichia coli [8] | Escherichia coli [16] | Escherichia coli [22] | Escherichia coli [24] | Escherichia coli [28] | Escherichia coli [36] | Escherichia coli [40]
128 µg/mL: Bacillus cereus | Streptococcus agalactiae | Enterococcus faecalis [13] | Aeromonas hydrophila | Streptococcus viridans | Enterococcus faecalis [38]
2 to 8 µg/mL: [4] | [9] | [12] | Salmonella typhimurium | [14] | [15] | [17] | Salmonella enteritidis | [23] | [32] | [39]
64 µg/mL: Streptococcus pneumoniae [2] | Streptococcus pneumoniae [26]
0.5 µg/mL: all other assays above
